Source: ChEMBL document CHEMBL4715780, “Biological evaluation of tetracationic compounds based on two 1,4-diazabicyclo[2.2.2]octane moieties connected by different linkers” (Bioorg Med Chem, 2016)

How the values were obtained:
[1] = test system: Staphylococcus aureus; assay: Antibacterial activity against […] Staphylococcus aureus ATCC 25923 assessed as concentration required to inhibit visible growth by CLSI protocol based serial microdilution method; assay type: functional
[2] = test system: Staphylococcus aureus; assay: Antibacterial activity against […] Staphylococcus aureus ATCC 25923 assessed as bacterial growth inhibition by CLSI protocol based serial microdilution method; assay type: functional
[3] = test system: Enterococcus faecalis; assay: Antibacterial activity against Enterococcus faecalis ATCC 51299 assessed as concentration required to inhibit visible growth by CLSI protocol based serial microdilution method; assay type: functional
[4] = test system: Enterococcus faecalis; assay: Antibacterial activity against Enterococcus faecalis ATCC 51299 assessed as bacterial growth inhibition by CLSI protocol based serial microdilution method; assay type: functional
[5] = test system: Pseudomonas aeruginosa; assay: Antibacterial activity against Pseudomonas aeruginosa ATCC 9027 assessed as concentration required to inhibit visible growth by CLSI protocol based serial microdilution method; assay type: functional
[6] = test system: Pseudomonas aeruginosa; assay: Antibacterial activity against Pseudomonas aeruginosa ATCC 9027 assessed as bacterial growth inhibition by CLSI protocol based serial microdilution method; assay type: functional
[7] = test system: Escherichia coli; assay: Antibacterial activity against Escherichia coli ATCC 25922 assessed as concentration required to inhibit visible growth by CLSI protocol based serial microdilution method; assay type: functional
[8] = test system: Escherichia coli; assay: Antibacterial activity against Escherichia coli ATCC 25922 assessed as bacterial growth inhibition by CLSI protocol based serial microdilution method; assay type: functional
[9] = test system: Salmonella typhimurium; assay: Antibacterial activity against Salmonella enterica ATCC 14028 assessed as concentration required to inhibit visible growth by CLSI protocol based serial microdilution method; assay type: functional, Salmonella enterica subsp. enterica serovar Typhimurium
[10] = test system: Salmonella typhimurium; assay: Antibacterial activity against Salmonella enterica ATCC 14028 assessed as bacterial growth inhibition by CLSI protocol based serial microdilution method; assay type: functional, Salmonella enterica subsp. enterica serovar Typhimurium
[11] = test system: Citrobacter freundii; assay: Antibacterial activity against Citrobacter freundii ATCC 8090 assessed as concentration required to inhibit visible growth by CLSI protocol based serial microdilution method; assay type: functional
[12] = test system: Citrobacter freundii; assay: Antibacterial activity against Citrobacter freundii ATCC 8090 assessed as bacterial growth inhibition by CLSI protocol based serial microdilution method; assay type: functional
[13] = test system: Proteus vulgaris; assay: Antibacterial activity against Proteus vulgaris ATCC 6380 assessed as concentration required to inhibit visible growth by CLSI protocol based serial microdilution method; assay type: functional
[14] = test system: Proteus vulgaris; assay: Antibacterial activity against Proteus vulgaris ATCC 6380 assessed as bacterial growth inhibition by CLSI protocol based serial microdilution method; assay type: functional
[15] = test system: Candida albicans; assay: Antifungal activity against Candida albicans CEMTC 34 assessed as concentration required to inhibit visible growth by CLSI protocol based serial microdilution method; assay type: functional
Method in brief: (§1)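 Candida albicans grown in Sabouraud dextrose broth with two-fold serial compound dilutions from water stocks; final inoculum about 5 × 10⁵ CFU/mL. Incubated at 37 °C with orbital shaking (580 rpm). MIC is the lowest concentration preventing growth, by absorbance at 595 nm. MFC is the lowest concentration with no visible growth. Duplicates in two separate experiments.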

[16] = test system: Candida albicans; assay: Antifungal activity against Candida albicans CEMTC 34 assessed as fungal growth inhibition by CLSI protocol based serial microdilution method; assay type: functional; method in brief: as §1
[17] = Cytotoxicity against human MCF7 cells assessed as reduction in cell viability measured after 24 hrs by MTT assay; assay type: cell-based
Method in brief: (§2)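 HEK293T or MCF-7 cells in IMDM with 10% FBS, seeded at 20,000 per well and grown overnight. Compounds at […] in fresh medium for 24 h at 37 °C, 5% CO₂. MTT then added for 4 h, precipitate dissolved overnight in SDS-HCl, absorbance read at 570 nm. Viability expressed relative to untreated cells, giving CC₅₀. Duplicate wells, at least two independent repeats.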

[18] = Cytotoxicity against HEK293T cells assessed as reduction in cell viability measured after 24 hrs by MTT assay; assay type: cell-based, HEK-293T; details: human; method in brief: as §2
[19] = Selectivity index, ratio of CC50 for HEK293T cells assessed as reduction in cell viability measured after 24 hrs by MTT assay to MIC for Staphylococcus aureus ATCC 25923 assessed as bacterial growth inhibition by CLSI protocol based serial microdilution method; assay type: toxicity; details: human, read-out: Selectivity Index
[20] = Selectivity index, ratio of CC50 for HEK293T cells assessed as reduction in cell viability measured after 24 hrs by MTT assay to MIC for Enterococcus faecalis ATCC 51299 assessed as bacterial growth inhibition by CLSI protocol based serial microdilution method; assay type: toxicity; details: human, read-out: Selectivity Index
[21] = Selectivity index, ratio of CC50 for HEK293T cells assessed as reduction in cell viability measured after 24 hrs by MTT assay to MIC for Pseudomonas aeruginosa ATCC 9027 assessed as bacterial growth inhibition by CLSI protocol based serial microdilution method; assay type: toxicity; details: human, read-out: Selectivity Index
[22] = Selectivity index, ratio of CC50 for HEK293T cells assessed as reduction in cell viability measured after 24 hrs by MTT assay to MIC for Escherichia coli ATCC 25922 assessed as bacterial growth inhibition by CLSI protocol based serial microdilution method; assay type: toxicity; details: human, read-out: Selectivity Index
[23] = Selectivity index, ratio of CC50 for HEK293T cells assessed as reduction in cell viability measured after 24 hrs by MTT assay to MIC for Citrobacter freundii ATCC 8090 assessed as bacterial growth inhibition by CLSI protocol based serial microdilution method; assay type: toxicity; details: human, read-out: Selectivity Index
[24] = Selectivity index, ratio of CC50 for HEK293T cells assessed as reduction in cell viability measured after 24 hrs by MTT assay to MIC for Proteus vulgaris ATCC 6380 assessed as bacterial growth inhibition by CLSI protocol based serial microdilution method; assay type: toxicity; details: human, read-out: Selectivity Index
[25] = Selectivity index, ratio of CC50 for HEK293T cells assessed as reduction in cell viability measured after 24 hrs by MTT assay to MIC for Candida albicans CEMTC 34 assessed as bacterial growth inhibition by CLSI protocol based serial microdilution method; assay type: toxicity; details: human, read-out: Selectivity Index
Method in brief: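 SI = CC₅₀ (HEK293T) / MIC. HEK293T cells were seeded at 20,000/well overnight, then exposed to 10–250 µg/mL in IMDM with 10% FBS for 24 h. MTT was added for 4 h, solubilised with SDS-HCl, and read at 570 nm; duplicates, ≥2 independent runs. MIC came from two-fold dilutions in Sabouraud dextrose broth at ~5 × 10⁵ CFU/mL, 37 °C with shaking, read at 595 nm, in duplicate.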

[26] = test system: Influenza A virus; assay: Antiviral activity against Influenza A virus (A/Puerto Rico/8/34 (H1N1) infected in MDCK cells assessed as decrease in viral titer preincubated for 1 hr followed by viral infection and cultivated for 48 hrs followed by supernatant transferred to chicken erythrocyte for 1 hr followed by measuring ability to cause positive hemagglutination; assay type: functional, organism-based; details: A/Puerto Rico/8/1934(H1N1)
Method in brief: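 MDCK monolayers in MEM were pre-incubated with compound for 1 h at 37 °C, then infected with 10-fold virus dilutions (10⁻¹–10⁻⁶) and held 48 h at 37 °C, 5% CO₂. Supernatant was mixed with an equal volume of 1% chicken erythrocytes, 60 min at room temperature. Titre was taken from the highest dilution giving full agglutination (log₁₀ EID₅₀). Triplicate per concentration.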

[27] = Cytotoxicity against MDCK cells assessed as cell death incubated for 48 hrs by MTT assay; assay type: cell-based, Canis lupus familiaris; details: dog
[28] = Selectivity index, ratio of CC50 for MDCK cells to EC50 for Influenza A virus (A/Puerto Rico/8/34 (H1N1)) infected in MDCK cells; assay type: toxicity, cell-based; details: dog, read-out: Ratio CC50/EC50
Method in brief: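 Ratio of CC₅₀ to EC₅₀, both in MDCK cells, with cytotoxicity run in parallel with the antiviral assay. EC₅₀ is the concentration halving virus production (0.3 log₁₀ EID₅₀ titre drop). It was obtained after 1 h compound pre-incubation, infection, 48 h at 37 °C, and hemagglutination read-out with 1% chicken erythrocytes.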

[29] = Selectivity index, ratio of CC50 for HEK293T cells assessed as reduction in cell viability measured after 24 hrs by MTT assay to MIC for Salmonella enterica ATCC 14028 assessed as bacterial growth inhibition by CLSI protocol based serial microdilution method; assay type: toxicity; details: human, read-out: Selectivity Index

Compound: CCCCCCCCCCCC[N+]12CC[N+](CCCCC[N+]34CC[N+](CCCCCCCCCCCC)(CC3)CC4)(CC1)CC2
- MBC [1]: 1.2 µg/mL
- MIC [2]: 0.6 µg/mL
- MBC [3]: 1.6 µg/mL
- MIC [4]: 1.6 µg/mL
- MBC [5]: 6.3 µg/mL
- MIC [6]: 3.1 µg/mL
- MBC [7]: 3.1 µg/mL
- MIC [8]: 1.6 µg/mL
- MBC [9]: 3.1 µg/mL
- MIC [10]: 1.6 µg/mL
- MBC [11]: 3.1 µg/mL
- MIC [12]: 1.6 µg/mL
- MBC [13]: > 100 µg/mL
- MIC [14]: > 100 µg/mL
- MFC [15]: 12.5 µg/mL
- MIC [16]: 6.3 µg/mL
- CC50 at 24 h [17]: 7 µg/mL
- CC50 at 24 h [18]: 7.5 µg/mL
- selectivity ratio at 24 h [19]: 13
- selectivity ratio at 24 h [20]: 5
- selectivity ratio at 24 h [21]: 2
- selectivity ratio at 24 h [22]: 5
- selectivity ratio at 24 h [23]: 5
- selectivity ratio at 24 h [24]: < 1
- selectivity ratio at 24 h [25]: 1
- EC50 [26]: 2.4 µg/mL
- CC50 at 48 h [27]: 9.7 µg/mL
- selectivity ratio [28]: 4
- selectivity ratio at 24 h [29]: 5

Compound: CCCCCCCCCCCC[N+]12CC[N+](C/C=C/C[N+]34CC[N+](CCCCCCCCCCCC)(CC3)CC4)(CC1)CC2
- MBC [1]: 1.6 µg/mL
- MIC [2]: 1.2 µg/mL
- MBC [3]: 1.6 µg/mL
- MIC [4]: 1.6 µg/mL
- MBC [5]: 3.1 µg/mL
- MIC [6]: 1.6 µg/mL
- MBC [7]: 3.1 µg/mL
- MIC [8]: 3.1 µg/mL
- MBC [9]: 3.1 µg/mL
- MIC [10]: 16 µg/mL
- MBC [11]: 3.1 µg/mL
- MIC [12]: 1.6 µg/mL
- MBC [13]: > 100 µg/mL
- MIC [14]: 100 µg/mL
- MFC [15]: 12.5 µg/mL
- MIC [16]: 12.5 µg/mL
- CC50 at 24 h [17]: 8 µg/mL
- CC50 at 24 h [18]: 10 µg/mL
- selectivity ratio at 24 h [19]: 8
- selectivity ratio at 24 h [20]: 6
- selectivity ratio at 24 h [21]: 6
- selectivity ratio at 24 h [22]: 3
- selectivity ratio at 24 h [23]: 6
- selectivity ratio at 24 h [24]: < 1
- selectivity ratio at 24 h [25]: < 1
- EC50 [26]: 2.6 µg/mL
- CC50 at 48 h [27]: 6.8 µg/mL
- selectivity ratio [28]: 3
- selectivity ratio at 24 h [29]: 6

Compound: CCCCCCCCCCCC[N+]12CC[N+](Cc3ccc(C[N+]45CC[N+](CCCCCCCCCCCC)(CC4)CC5)cc3)(CC1)CC2
- MBC [1]: 1.2 µg/mL
- MIC [2]: 0.6 µg/mL
- MBC [3]: 1.6 µg/mL
- MIC [4]: 1.6 µg/mL
- MBC [5]: 12.5 µg/mL
- MIC [6]: 6.3 µg/mL
- MBC [7]: 3.1 µg/mL
- MIC [8]: 1.6 µg/mL
- MBC [9]: 3.1 µg/mL
- MIC [10]: 1.6 µg/mL
- MBC [11]: 3.1 µg/mL
- MIC [12]: 1.6 µg/mL
- MBC [13]: 25 µg/mL
- MIC [14]: 12.5 µg/mL
- MFC [15]: 12.5 µg/mL
- MIC [16]: 12.5 µg/mL
- CC50 at 24 h [17]: 16 µg/mL
- CC50 at 24 h [18]: 16 µg/mL
- selectivity ratio at 24 h [19]: 27
- selectivity ratio at 24 h [20]: 10
- selectivity ratio at 24 h [21]: 3
- selectivity ratio at 24 h [22]: 10
- selectivity ratio at 24 h [23]: 10
- selectivity ratio at 24 h [24]: 1
- selectivity ratio at 24 h [25]: 1
- EC50 [26]: 1 µg/mL
- CC50 at 48 h [27]: 2.9 µg/mL
- selectivity ratio [28]: 3
- selectivity ratio at 24 h [29]: 10
